Activity calls are given as the source filed them. No cut-off for these calls is given here.
Legend:
[1] = Growth inhibition of VHL-null human RCC4 cells after 4 days by XTT assay; assay type: functional; conditions: RCC4, 96 h
In short: (§1)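 XTT read-out: 5000 cells/well plated, vehicle or drug added next day, 4-day exposure. Then phenol red-free medium with 0.3 mg/mL XTT, 20% FCS and 2.65 μg/mL N-methyldibenzopyrazine methyl sulfate, 1-2 h at 37 °C, absorbance at 450 nm. GI50 by linear interpolation; single determinations in triplicate. Ratio is the intraexperiment RCC4-VHL GI50 / RCC4 GI50.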

[2] = Ratio of IC50 for human RCC4-VHL cells to IC50 for VHL-null human RCC4 cells; assay type: functional; in short: as §1
RCC4 = assay: Induction of autophagy in VHL-null human RCC4 cells assessed as intracytoplasmic vacuoles at 5 uM after 24 h

SMILES	GI50 [1] [µM]	RatioGI50 [2]	Activity (RCC4)
CCOC(=O)c1sc(Nc2cccc(C)c2)nc1-c1ccncc1	> 40	–	–
c1cc(-c2csc(Nc3ccc4c(c3)OCO4)n2)ccn1	> 40	–	–
CCc1cccc(Nc2nc(-c3ccncc3)cs2)c1	2.5	9.6	–
FC(F)(F)c1ccccc1Nc1nc(-c2ccncc2)cs1	> 40	–	–
O=[N+]([O-])c1ccc(Nc2nc(-c3ccncc3)cs2)cc1	> 40	–	–
CCN(c1cccc(C)c1)c1nc(-c2ccncc2)cs1	40	0.6	–
Cc1cccc(Nc2nc(-c3ccncc3Br)cs2)c1	3.9	>10	–
Cc1cc(C)cc(Nc2nc(-c3ccncc3)cs2)c1	4.5	>9	–
C#Cc1cnccc1-c1csc(Nc2cccc(C)c2)n1	1.35	4.4	–
Cc1cccc(Nc2nc(-c3ccncc3)c(C(=O)NCCN(C)C)s2)c1	> 40	–	–
Cc1cccc(Nc2nc(-c3ccncc3)c(CCCO)s2)c1	3.6	3.7	–
Cc1cccc(N(C)c2nc(-c3ccncc3)cs2)c1	28	0.6	–
Fc1ccc(Nc2nc(-c3ccncc3)cs2)cc1	6	>7	–
O=[N+]([O-])c1ccccc1Nc1nc(-c2ccncc2)cs1	> 40	–	–
Cc1cccc(Nc2nc(-c3ccncc3)c(C(=O)N(C)C)s2)c1	16	>2.5	–
Cc1cccc(Nc2nc(Cc3cccnc3)cs2)c1	> 40	–	–
Cc1ccc(Nc2nc(-c3ccncc3)cs2)cc1O	12	4.6	–
COC(=O)CCc1sc(Nc2cccc(C)c2)nc1-c1ccncc1	> 40	–	–
Cc1cccc(C(=O)Nc2nc(-c3ccncc3)cs2)c1	> 40	–	–
Clc1cccc(Nc2nc(-c3ccncc3)cs2)c1	3	5	–
Cc1ccc(Nc2nc(-c3ccncc3)cs2)cc1C	6.5	6.4	–
Oc1ccc(Nc2nc(-c3ccccn3)cs2)cc1	36	0.7	–
Oc1ccc(Nc2nc(-c3ccncc3)cs2)cc1	5.3	8	–
OCCc1ccc(Nc2nc(-c3ccncc3)cs2)cc1	5	16	–
Fc1cccc(Nc2nc(-c3ccncc3)cs2)c1	> 40	–	–
Cc1cccc(Nc2nc(-c3ccccn3)cs2)c1	37	0.9	–

SMILES	GI50 [1] [µM]	RatioGI50 [2]	Activity (RCC4)
Cc1cccc(Nc2nc(-c3ccnc(CCCO)c3)cs2)c1	5.2	>7.7	–
Oc1ccc(Nc2nc(-c3cccnc3)cs2)cc1	> 40	–	–
c1ccc(Nc2nc(-c3cccnc3)cs2)cc1	> 40	–	–
Oc1cccc(Nc2nc(-c3ccncc3)cs2)c1	28.5	>3	–
Cc1cccc(Nc2nc(-c3ccncc3)c(CN3CCCCC3)s2)c1	13	1.9	–
Fc1ccccc1Nc1nc(-c2ccncc2)cs1	14.3	>2.8	–
Cc1ccc(C(=O)Nc2nc(-c3ccncc3)cs2)cc1	> 40	–	–
COc1ccccc1Nc1nc(-c2ccncc2)cs1	33.4	>1.2	–
Oc1ccccc1Nc1nc(-c2ccncc2)cs1	12.8	>3.1	–
Cc1cccc(Nc2nc(-c3ccncc3C)cs2)c1	5.2	>7.7	–
COc1cc(-c2csc(Nc3cccc(C)c3)n2)ccn1	28.7	1.2	–
CC(=O)Nc1cnccc1-c1csc(Nc2cccc(C)c2)n1	33.3	1	–
Clc1ccccc1Nc1nc(-c2ccncc2)cs1	27.6	>1.4	–
CC(=O)c1ccc(-c2cnccc2-c2csc(Nc3cccc(C)c3)n2)cc1	3.9	9	–
c1ccc(Nc2nc(-c3ccncc3)cs2)cc1	7	>10	–
CCc1cnccc1-c1csc(Nc2cccc(C)c2)n1	6.2	2.8	–
Cc1cccc(Nc2nc(-c3cc[n+]([O-])cc3)cs2)c1	> 40	–	–
Cc1ccccc1Nc1nc(-c2ccncc2)cs1	> 40	–	–
N#Cc1cccc(Nc2nc(-c3ccncc3)cs2)c1	> 40	–	–
N#Cc1ccc(Nc2nc(-c3ccncc3)cs2)cc1	> 40	–	–
CCOC(=O)c1sc(Nc2ccc3c(c2)CCC3)nc1-c1ccncc1	> 40	–	–
CCN(CC)Cc1sc(Nc2cccc(C)c2)nc1-c1ccncc1	13	1.4	–
COc1ccc(Nc2nc(-c3ccncc3)cs2)cc1	14	3.6	–
Cc1cccc(Nc2nc(-c3ccnc(Cl)c3)cs2)c1	2.2	3.8	–
Clc1ccc(Nc2nc(-c3ccncc3)cs2)cc1Cl	13.5	>3	–
Cc1cccc(Nc2nc(-c3cc(Cl)nc(Cl)c3)cs2)c1	15	2.3	–

SMILES	GI50 [1] [µM]	RatioGI50 [2]	Activity (RCC4)
c1cc(-c2csc(Nc3ccc4c(c3)CCC4)n2)ccn1	2	10	Active
Brc1cccc(Nc2nc(-c3ccncc3)cs2)c1	12.4	>3.2	–
OCc1sc(Nc2ccccc2)nc1-c1ccncc1	30	>1.3	–
Cc1cccc(Nc2nc(-c3ccncc3)c(C)s2)c1	10	>4	–
Cc1cccc(Nc2nc(Cc3ccncc3)cs2)c1	20.3	24.4	–
COc1cccc(Nc2nc(-c3ccncc3)cs2)c1	3	17	–
Cc1cccc(Nc2nc(-c3ccncc3F)cs2)c1	2	>20	–
CCc1cc(-c2csc(Nc3cccc(C)c3)n2)ccn1	6.4	>6.3	–
O=[N+]([O-])c1cccc(Nc2nc(-c3ccncc3)cs2)c1	> 40	–	–
Cc1cccc(Nc2nc(-c3ccncc3N)cs2)c1	> 40	–	–
CC(C)(C)c1cccc(Nc2nc(-c3ccncc3)cs2)c1	> 40	–	–
CC(C)c1cccc(Nc2nc(-c3ccncc3)cs2)c1	17	1.4	–
FC(F)(F)c1ccc(Nc2nc(-c3ccncc3)cs2)cc1	> 40	–	–
c1ccc(Nc2nc(-c3ccccn3)cs2)cc1	35.1	0.9	–
Cc1cccc(Nc2nc(-c3ccnc(F)c3)cs2)c1	4.5	>8.9	–
Cc1ccc(Nc2nc(-c3ccncc3)cs2)cc1	2.5	20	–
O=C(Nc1nc(-c2ccncc2)cs1)c1ccccc1	> 40	–	–
Cc1cccc(Nc2nc(-c3ccncc3)c(C=O)s2)c1	15	–	–
Cc1cccc(Nc2nc(-c3ccncc3)c(CN3CCOCC3)s2)c1	2.5	4.8	–
Clc1ccc(Nc2nc(-c3ccncc3)cs2)cc1	38	>2	–
Cc1sc(Nc2ccc3c(c2)CCC3)nc1-c1ccncc1	12	1.5	–
Cc1cccc(Nc2nc(-c3cccnc3)cs2)c1	> 40	–	–
Cc1cccc(Nc2nc(-c3ccnc(C)c3)cs2)c1	> 40	–	–
Cc1cccc(Nc2nc(-c3ccncc3)cs2)c1	2.1	19	–
COCC#Cc1cnccc1-c1csc(Nc2cccc(C)c2)n1	0.62	45	Active
Cc1cccc(Nc2nc(-c3ccncc3)c(C(=O)NCCCN3CCOCC3)s2)c1	> 40	–	–

SMILES	GI50 [1] [µM]	RatioGI50 [2]	Activity (RCC4)
COc1ccc(C(=O)Nc2nc(-c3ccncc3)cs2)cc1	> 40	–	–
Cc1cccc(Nc2nc(-c3ccncc3[N+](=O)[O-])cs2)c1	8.2	4.1	–
COc1cc(Nc2nc(-c3ccncc3)cs2)cc(OC)c1	> 40	–	–
Cc1cccc(CNc2nc(-c3ccncc3)cs2)c1	> 40	–	–
Cc1cccc(Nc2nc(-c3ccncc3CCCO)cs2)c1	6.8	>5.9	–
C#Cc1cc(-c2csc(Nc3cccc(C)c3)n2)ccn1	17.8	>2.2	–
COc1cc(Nc2nc(-c3ccncc3)cs2)cc(OC)c1OC	> 40	–	–
Cc1cccc(Nc2nc(-c3ccnc(C#CCO)c3)cs2)c1	9.3	1.6	–
COC(=O)/C=C/c1sc(Nc2cccc(C)c2)nc1-c1ccncc1	2.5	2.8	–
Cc1cc(Nc2nc(-c3ccncc3)cs2)ccc1O	70	2.3	–
Cc1cccc(N(CCO)c2nc(-c3ccncc3)cs2)c1	> 40	–	–
Cc1cccc(C)c1Nc1nc(-c2ccncc2)cs1	> 40	–	–
Cc1cccc(Nc2nc(-c3ccncc3)c(C(N)=O)s2)c1	19.2	>2	–
Cc1cccc(Nc2nc(-c3ccncc3)c(CO)s2)c1	7	2.4	–
OCc1sc(Nc2ccc3c(c2)CCC3)nc1-c1ccncc1	6.8	1.4	–
Cc1ccc(Nc2nc(-c3ccncc3)c(CO)s2)cc1	14	1.2	–
CN(C)CCOc1ccc(Nc2nc(-c3ccncc3)cs2)cc1	60	1.3	–
Fc1cccc(F)c1Nc1nc(-c2ccncc2)cs1	> 40	–	–
Cc1cccc(Nc2nc(-c3ccncc3)c(CN(C)C)s2)c1	16	2.3	–
Cc1cccc(Nc2nc(-c3ccnc(Br)c3)cs2)c1	2	4.3	–
COc1ccc(Nc2nc(-c3ccncc3)cs2)cc1OC	24	1.9	–
FC(F)(F)c1cccc(Nc2nc(-c3ccncc3)cs2)c1	> 40	–	–
Cc1cccc(Nc2nc(-c3ccncc3)c(CCCN3CCOCC3)s2)c1	5.8	1.6	–
CN(C)CCc1ccc(Nc2nc(-c3ccncc3)cs2)cc1	50	1.2	–

Source: ChEMBL document CHEMBL1154748, “4-Pyridylanilinothiazoles that selectively target von Hippel-Lindau deficient renal cell carcinoma cells by inducing autophagic cell death” (2010)
